Test results: ChEMBL document CHEMBL4428071 (J Med Chem, 2016)
Calls of active or inactive are those of the source. The calls are words filed in the database; no cut-off is given here.

What was measured:
[1] = target: T1, Mast/stem cell growth factor receptor Kit (Homo sapiens, UniProt P10721); test: Inhibition of wild type cKIT autophosphorylation at Y719 in human GIST-T1 cells at 100 nM after 1 hr by Western blot analysis; type: cell-based
In short: (§1)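 GIST-T1 or GIST-5R cells in DMEM with 10% FBS were treated with serially diluted compound for 1 h. Cells were then lysed and analysed by western blotting.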

[2] = target: Mast/stem cell growth factor receptor Kit (Homo sapiens, UniProt P10721, T670I); test: Inhibition of cKIT T670I mutant in human GIST-5R cells assessed as downregulation of AKT phosphorylation at S473 after 1 hr by Western blot analysis; type: cell-based; in short: as §1
Homo sapiens = organism: Homo sapiens; test: Induction of apoptosis in human GIST5R cells assessed as increase in cleaved PARP levels after 24 hrs by Western blot analysis; type: functional, cell-based
In short: (§2)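 GIST-T1 or GIST-5R cells in DMEM with 10% FBS were exposed to serially diluted compound for 24 h. Apoptosis was assessed by western blot with PARP and GAPDH antibodies.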

[3] = Toxicity in nu/nu mouse xenografted with TEL-fused cKIT T670I mutant expressed in mouse BA/F3 cells assessed as body weight reduction at 25 to 100 mg/kg/day, ip after 10 days; type: organism-based; conditions: in vivo, 240 h
In short: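 Female nu/nu mice, 5 weeks old on purchase, injected subcutaneously in the right flank with 1×10^6 BaF3-TEL-cKIT-T670I cells in PBS/Matrigel 1:1. At 200–400 mm³ tumours, mice were randomized to 7 per group. They then got 25, 50 or 100 mg/kg/day ip or vehicle (0.5% methylcellulose/0.4% Tween80 in water) for 10 days. Body weight was recorded daily relative to initial weight.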

[4] = target: T1, Mast/stem cell growth factor receptor Kit; test: Inhibition of His-tagged cKIT (unknown origin) expressed in Sf9 cells using Poly(4:1 Glu, Tyr) peptide as substrate after 1 hr by ADP-glo kinase assay
[5] = target: T1, Mast/stem cell growth factor receptor Kit; test: Ratio of sunitinib IC50 to compound IC50 for TEL-fused cKIT (unknown origin) expressed in mouse BA/F3 cells; type: cell-based
[6] = target: Serine/threonine-protein kinase 10 (Homo sapiens) (UniProt O94804); test: Inhibition of partial length human LOK expressed in bacterial expression system assessed as activity remaining at 1 uM by kinome scan assay
[7] = Cmax in Sprague-Dawley rat at 1 mg/kg, iv measured up to 8 hrs post dosing; type: ADME, organism-based; design: dose 1 mg/kg, route intravenous; conditions: in vivo
In short: (§3)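 Male Sprague-Dawley rats, 8 weeks old, fasted overnight; iv dosing from a 1 mg/mL solution in 5% DMSO/40% PEG400/55% saline. Jugular-vein blood (~0.2 mL, heparinised) taken at 1, 5, 15, 30 min and 1, 2, 4, 6, 8 h; plasma held at -80 °C until analysis; n=3.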

[8] = target: Macrophage colony-stimulating factor 1 receptor (Homo sapiens) (UniProt P07333); test: Inhibition of TEL-fused partial length human CSF1R expressed in mouse BA/F3 cells after 72 hrs by cell titer-glo assay; type: cell-based
In short: (§4)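 Cells seeded at 3000 per well and exposed to serial compound dilutions for 72 h. Viability read by CellTiter-Glo luminescence and normalised to DMSO controls; mean of three independent measurements. BaF3 lines kept IL-3-free in RPMI 1640/10% FBS after retroviral transduction and puromycin selection. GIST lines grown in DMEM/10% FBS.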

[9] = target: Receptor-type tyrosine-protein kinase FLT3 (Homo sapiens) (UniProt P36888); test: Inhibition of partial length human FLT3 expressed in bacterial expression system assessed as activity remaining at 1 uM by kinome scan assay
[10] = AUC (0 to t) in Sprague-Dawley rat at 1 mg/kg, iv measured up to 8 hrs post dosing; type: ADME, organism-based; design: time < 8 hr, dose 1 mg/kg, route intravenous; conditions: in vivo; in short: as §3
BaF3 [11] = test: Antiproliferative against mouse BA/F3 cells harboring TEL-fused cKIT T670I mutant allografted in nu/nu mouse assessed as tumor growth inhibition at 25 to 100 mg/kg, ip administered daily for 10 days by Ki-67 staining based microscopic analysis; type: functional, organism-based
In short: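 Tumours from BaF3-TEL-cKIT-T670I subcutaneous xenografts in nu/nu mice after 10 days of daily IP dosing (25–100 mg/kg/d). Sections underwent citrate pH 6.0 microwave antigen retrieval and casein block, then anti-Ki-67 mouse mAb 1:50 overnight at 4 °C. Detection with DAB and haematoxylin counterstain.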

[12] = target: Epithelial discoidin domain-containing receptor 1 (Homo sapiens) (UniProt Q08345); test: Inhibition of partial length human DDR1 expressed in bacterial expression system assessed as activity remaining at 1 uM by kinome scan assay
[13] = tested on: Mast/stem cell growth factor receptor Kit (Homo sapiens), P10721 [T670I]; test: Ratio of Imatinib IC50 to compound IC50 for cKIT T670I mutant in human in GIST-5R cells; type: cell-based
BaF3 [14] = test: Antitumor activity against TEL-fused cKIT T670I mutant expressing mouse BA/F3 cells allografted in nu/nu mouse assessed as tumor growth inhibition dosed daily via intaperitoneal route after 10 days; type: functional, organism-based
In short: (§5)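 Female nu/nu mice, 5 weeks old at purchase, given 1 million BaF3-TEL-cKIT-T670I cells in PBS/Matrigel 1:1 subcutaneously on the right flank. At tumour volume 200–400 mm3, randomised into groups of 7 and dosed IP daily for 10 days (25, 50, 100 mg/kg/d or vehicle: 0.5% methylcellulose/0.4% Tween80 in water). Tumour volume (W2×L/2) and body weight recorded daily.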

[15] = tested on: Mast/stem cell growth factor receptor Kit (Homo sapiens), P10721 [V559D,V654A]; test: Inhibition of TEL-fused cKIT V559D/V654A double mutant (unknown origin) expressed in mouse BA/F3 cells assessed as cell growth inhibition after 72 hrs by cell titer-glo assay; type: cell-based; in short: as §4
[16] = tested on: Mast/stem cell growth factor receptor Kit (Homo sapiens), P10721 [T670I]; test: Inhibition of […] cKIT T670I mutant in human GIST-5R cells assessed as cell growth inhibition after 72 hrs by cell titer-glo assay; type: cell-based
GISTT1 [17] = test: Induction of apoptosis in human GISTT1 cells assessed as increase in cleaved PARP levels after 24 hrs by Western blot analysis; type: functional, cell-based; in short: as §2
[18] = target: Receptor-type tyrosine-protein kinase FLT3 (Homo sapiens) (UniProt P36888); test: Inhibition of TEL-fused partial length human FLT3 expressed in mouse BA/F3 cells after 72 hrs by cell titer-glo assay; type: cell-based; in short: as §4
GISTT1 [19] = test: Induction of apoptosis in human GISTT1 cells assessed as increase in cleaved PARP levels after at 30 nM 24 hrs by Western blot analysis; type: functional, cell-based; in short: as §2
BaF3 [20] = test: Antitumor activity against TEL-fused cKIT T670I mutant expressing mouse BA/F3 cells allografted in nu/nu mouse assessed as tumor growth inhibition at 100 mg/kg/day, ip administered daily for 10 days; type: functional; conditions: 240 h, read-out: TGI; in short: as §5
[21] = Apparent volume of distribution in Sprague-Dawley rat at 1 mg/kg, iv measured up to 8 hrs post dosing; type: ADME, organism-based; conditions: in vivo, read-out: Vz; in short: as §3
[22] = target: T1, Mast/stem cell growth factor receptor Kit; test: Inhibition of wild type cKIT autophosphorylation at Y703 in human GIST-T1 cells at 100 nM after 1 hr by Western blot analysis; type: cell-based; in short: as §1
[23] = tested on: Mast/stem cell growth factor receptor Kit (Homo sapiens), P10721 [D816V]; test: Inhibition of TEL-fused cKIT D816V mutant (unknown origin) expressed in mouse BA/F3 cells assessed as cell growth inhibition after 72 hrs by cell titer-glo assay; type: cell-based; in short: as §4
Sequence of Mast/stem cell growth factor receptor Kit (Homo sapiens), P10721 [D816V] (P10721 whole entry D816V, the tested form may be a part): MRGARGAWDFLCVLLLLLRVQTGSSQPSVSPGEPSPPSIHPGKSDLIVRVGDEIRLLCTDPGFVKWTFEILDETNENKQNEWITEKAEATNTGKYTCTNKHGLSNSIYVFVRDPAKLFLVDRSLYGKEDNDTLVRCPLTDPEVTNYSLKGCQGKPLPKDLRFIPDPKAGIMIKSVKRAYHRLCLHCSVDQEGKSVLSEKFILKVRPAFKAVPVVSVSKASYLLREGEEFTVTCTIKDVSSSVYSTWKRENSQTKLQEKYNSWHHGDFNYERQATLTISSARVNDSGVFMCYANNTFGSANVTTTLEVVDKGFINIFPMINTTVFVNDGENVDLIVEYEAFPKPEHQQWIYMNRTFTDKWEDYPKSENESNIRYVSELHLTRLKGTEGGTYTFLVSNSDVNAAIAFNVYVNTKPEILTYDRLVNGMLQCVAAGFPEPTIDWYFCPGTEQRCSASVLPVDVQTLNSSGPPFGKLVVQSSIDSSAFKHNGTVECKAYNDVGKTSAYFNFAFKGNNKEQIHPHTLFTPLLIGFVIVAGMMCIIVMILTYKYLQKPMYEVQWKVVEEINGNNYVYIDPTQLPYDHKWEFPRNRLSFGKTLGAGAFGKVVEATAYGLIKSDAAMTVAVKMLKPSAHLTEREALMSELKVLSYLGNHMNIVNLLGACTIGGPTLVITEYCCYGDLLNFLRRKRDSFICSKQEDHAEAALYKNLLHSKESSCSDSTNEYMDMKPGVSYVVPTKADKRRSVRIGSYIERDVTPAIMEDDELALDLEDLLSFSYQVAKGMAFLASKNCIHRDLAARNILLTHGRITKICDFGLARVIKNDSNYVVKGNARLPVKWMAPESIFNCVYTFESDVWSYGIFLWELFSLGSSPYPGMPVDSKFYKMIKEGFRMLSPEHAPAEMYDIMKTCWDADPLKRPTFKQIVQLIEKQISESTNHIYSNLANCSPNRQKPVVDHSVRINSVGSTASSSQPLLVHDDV

T1 sequence (P10721 whole entry): as the sequence (P10721 whole entry D816V, the tested form may be a part) above, with V816D counted along it
Sequence of Mast/stem cell growth factor receptor Kit (Homo sapiens), P10721 [T670I] (P10721 whole entry T670I, the tested form may be a part): as the sequence (P10721 whole entry D816V, the tested form may be a part) above, with T670I, V816D counted along it
Sequence of Receptor-type tyrosine-protein kinase FLT3 (Homo sapiens) (P36888 whole entry, the tested form may be a part): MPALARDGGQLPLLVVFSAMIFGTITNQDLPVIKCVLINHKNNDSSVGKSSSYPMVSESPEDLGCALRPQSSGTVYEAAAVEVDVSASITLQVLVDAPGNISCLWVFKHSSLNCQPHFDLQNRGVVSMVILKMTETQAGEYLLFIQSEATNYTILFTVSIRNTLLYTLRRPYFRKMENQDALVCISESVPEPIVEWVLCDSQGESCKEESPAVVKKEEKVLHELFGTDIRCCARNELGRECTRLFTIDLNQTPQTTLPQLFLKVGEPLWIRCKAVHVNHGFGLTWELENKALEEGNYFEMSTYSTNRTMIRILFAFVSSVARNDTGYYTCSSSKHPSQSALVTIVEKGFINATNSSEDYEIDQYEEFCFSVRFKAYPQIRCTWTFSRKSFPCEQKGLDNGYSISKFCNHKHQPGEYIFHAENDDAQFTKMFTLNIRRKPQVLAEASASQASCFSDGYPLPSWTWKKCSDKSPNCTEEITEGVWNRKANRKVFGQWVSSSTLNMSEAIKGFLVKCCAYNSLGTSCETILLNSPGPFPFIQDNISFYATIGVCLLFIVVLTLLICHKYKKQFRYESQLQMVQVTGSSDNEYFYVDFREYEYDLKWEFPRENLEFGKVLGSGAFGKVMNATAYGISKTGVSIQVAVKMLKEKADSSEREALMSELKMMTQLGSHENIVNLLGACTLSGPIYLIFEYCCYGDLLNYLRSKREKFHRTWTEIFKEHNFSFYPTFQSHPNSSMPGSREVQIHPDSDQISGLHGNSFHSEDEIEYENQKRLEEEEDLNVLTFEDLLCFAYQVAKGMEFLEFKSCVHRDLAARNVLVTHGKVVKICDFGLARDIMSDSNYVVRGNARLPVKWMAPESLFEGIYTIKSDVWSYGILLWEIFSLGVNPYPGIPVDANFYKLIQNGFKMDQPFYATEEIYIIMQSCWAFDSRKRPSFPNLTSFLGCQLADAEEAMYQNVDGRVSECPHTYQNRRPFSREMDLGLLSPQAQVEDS
Sequence of Serine/threonine-protein kinase 10 (Homo sapiens) (O94804 whole entry, looked up): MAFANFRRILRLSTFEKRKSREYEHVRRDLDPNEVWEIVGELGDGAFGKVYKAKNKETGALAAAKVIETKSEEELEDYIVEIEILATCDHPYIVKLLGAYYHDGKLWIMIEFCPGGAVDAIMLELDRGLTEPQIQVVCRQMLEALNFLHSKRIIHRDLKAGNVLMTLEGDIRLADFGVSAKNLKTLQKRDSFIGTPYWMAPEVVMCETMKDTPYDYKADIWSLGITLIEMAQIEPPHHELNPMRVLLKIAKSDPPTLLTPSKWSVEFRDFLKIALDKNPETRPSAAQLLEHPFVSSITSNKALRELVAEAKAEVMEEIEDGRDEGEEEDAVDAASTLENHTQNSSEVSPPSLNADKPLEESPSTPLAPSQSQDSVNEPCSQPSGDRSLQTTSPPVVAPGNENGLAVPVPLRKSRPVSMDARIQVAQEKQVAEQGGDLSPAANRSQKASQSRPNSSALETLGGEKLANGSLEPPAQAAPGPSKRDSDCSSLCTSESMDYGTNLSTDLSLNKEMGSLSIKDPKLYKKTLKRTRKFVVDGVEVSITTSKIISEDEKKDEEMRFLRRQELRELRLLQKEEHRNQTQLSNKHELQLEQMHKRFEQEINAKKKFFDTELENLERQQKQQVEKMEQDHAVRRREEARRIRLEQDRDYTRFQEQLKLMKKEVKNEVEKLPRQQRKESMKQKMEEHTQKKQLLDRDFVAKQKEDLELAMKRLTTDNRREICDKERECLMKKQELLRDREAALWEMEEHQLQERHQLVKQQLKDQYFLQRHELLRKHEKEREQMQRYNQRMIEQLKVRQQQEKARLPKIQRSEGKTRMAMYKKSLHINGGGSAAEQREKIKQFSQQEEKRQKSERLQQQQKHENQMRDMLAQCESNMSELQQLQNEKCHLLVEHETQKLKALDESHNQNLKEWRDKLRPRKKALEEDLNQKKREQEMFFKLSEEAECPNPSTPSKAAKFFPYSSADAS

For CCC(=O)NCC1CCN(c2ccc(NC(=O)Nc3cccc(Oc4ccnc5cc(OC)c(OC)cc45)c3)cc2C(F)(F)F)CC1, the inhibition [1] was “Active”, the EC50 [2] was under 100 nM and the Activity (Homo sapiens) was “Dose-dependent effect”. The Activity [3] was “Non-Toxic”, the IC50 [4] was 33 nM and the Ratio IC50 [5] was 2. It also gave an Activity [6] of 0.35%, a Cmax [7] of 2560 ng/mL and a GI50 [8] of 110 nM. For the same compound, the Activity [9] was 0.85%, the AUCt [10] was 377 ng·h/mL and the TGI (BaF3 [11]) was “Active”. The Activity [12] was under 1%, the Ratio IC50 [13] was 300 and the TGI (BaF3 [14]) was “Dose-dependent effect”. For the same compound, the GI50 [15] was 360 nM, the GI50 [16] was 26 nM and the Activity (GISTT1 [17]) was “Dose-dependent effect”. For the same compound, the GI50 [18] was 99 nM, the Activity (GISTT1 [19]) was “Active” and the inhibition in vivo at 100 mg/kg/day (BaF3 [20]) was 47.7%. The Vd [21] was 7.91 L/kg, the inhibition [22] was “Active” and the GI50 [23] was 670 nM.
